Test results from ChEMBL document CHEMBL4819061, “New bioactive 5-arylcarboximidamidopyrazolo[3,4-c]pyridines: Synthesis, cytotoxic activity, mechanistic investigation and structure-activity relationships” (Eur J Med Chem, 2021).
Structures can show the parent of a compound that is named as a salt. The source made the active and inactive calls. No cut-off for these calls is given here.

Tests used:
HT-1080 [1] = assay: Cytotoxicity against human HT-1080 cells assessed as reduction in cell viability incubated for 72 hrs by MTT assay; assay type: functional, cell-based; conditions: HT-1080, 72 h
Procedure, shortened: (§1)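 Cancer lines (MDA-MB-231, HT-1080, PC-3) were grown in DMEM with 10% FBS and penicillin/streptomycin at 37 °C in 5% CO₂. About 5000 cells/well adhered overnight, then serial compound dilutions were added for 72 h, with matching DMSO dilutions (0.5–0.0008% v/v) as controls. MTT (1 mg/ml final, serum-free phenol-red-free DMEM) ran 4 h, was solubilised in 2-propanol, and OD read at 550 nm (ref 690). IC50 is the concentration halving OD versus untreated, mean of three independent experiments.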

MDA-MB-231 = assay: Cytotoxicity against human MDA-MB-231 cells assessed as reduction in cell viability incubated for 72 hrs by MTT assay; assay type: functional, cell-based; conditions: MDA-MB-231, 72 h; procedure, shortened: as §1
PC-3 = assay: Cytotoxicity against human PC-3 cells assessed as reduction in cell viability incubated for 72 hrs by MTT assay; assay type: functional, cell-based; conditions: PC-3, 72 h; procedure, shortened: as §1
AG1523 = assay: Cytotoxicity against human AG01523 cells assessed as reduction in cell viability incubated for 72 hrs by MTT assay; assay type: cell-based; conditions: AG1523, 72 h
[2] = molecular target: RAC-alpha serine/threonine-protein kinase (Homo sapiens) (UniProt P31749); assay: Inhibition of AKT phosphorylation at Ser473 residue in human HT-1080 cells at 20 uM after 15 mins by Western blotting analysis
HT-1080 [3] = assay: Induction of cell cycle arrest in human HT1080 cells assessed as accumulation at sub-diploid phase at 2 uM incubated for 24 hrs by RNase/PI staining based flow cytometric analysis (reference value: 5.36 %); assay type: functional
HT-1080 [4] = assay: Induction of apoptosis in human HT-1080 cells assessed as increase in PARP cleavage at 2 uM after 24 hrs by Western blotting analysis
HT-1080 [5] = assay: Induction of cell cycle arrest in human HT1080 cells assessed as accumulation at G0/G1 phase at 2 uM incubated for 24 hrs by RNase/PI staining based flow cytometric analysis (reference value: 32.86 %); assay type: functional
[6] = molecular target: MAP kinase p38 (Homo sapiens) (UniProt O15264+Q15759+Q16539+P53778); assay: Induction of p38 MAPK phosphorylation in human HT-1080 cells at 20 uM after 15 mins by Western blotting analysis
HT-1080 [7] = assay: Induction of cell cycle arrest in human HT1080 cells assessed as accumulation at S phase at 2 uM incubated for 24 hrs by RNase/PI staining based flow cytometric analysis (reference value: 19.59 %); assay type: functional
HT-1080 [8] = assay: Induction of cell cycle arrest in human HT1080 cells assessed as accumulation at G2/M phase at 2 uM incubated for 24 hrs by RNase/PI staining based flow cytometric analysis (reference value: 47.55 %); assay type: functional
HT-1080 [9] = assay: Inhibition of ERK phosphorylation in human HT-1080 cells at 20 uM after 15 mins by Western blotting analysis

RAC-alpha serine/threonine-protein kinase (Homo sapiens), sequence (P31749 whole entry): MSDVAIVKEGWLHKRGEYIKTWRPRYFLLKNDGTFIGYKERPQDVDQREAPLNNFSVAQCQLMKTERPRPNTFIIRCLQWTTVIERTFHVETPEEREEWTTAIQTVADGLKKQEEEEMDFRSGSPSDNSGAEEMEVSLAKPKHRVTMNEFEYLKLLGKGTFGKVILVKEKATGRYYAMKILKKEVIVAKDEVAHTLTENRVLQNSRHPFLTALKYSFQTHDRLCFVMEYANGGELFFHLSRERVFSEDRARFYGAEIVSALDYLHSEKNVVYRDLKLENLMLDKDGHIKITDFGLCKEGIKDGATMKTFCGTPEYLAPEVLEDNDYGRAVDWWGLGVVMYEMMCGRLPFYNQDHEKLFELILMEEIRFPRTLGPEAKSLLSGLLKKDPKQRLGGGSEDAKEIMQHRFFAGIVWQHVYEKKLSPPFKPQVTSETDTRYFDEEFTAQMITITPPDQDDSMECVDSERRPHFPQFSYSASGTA

SMILES | IC50 (HT-1080 [1]) [µM] | IC50 (MDA-MB-231) [µM] | IC50 (PC-3) [µM] | IC50 (AG1523) [µM] | inhibition ([2]; time 15.0 min) | Percent of cells in sub-diploid (sub-G1) phase (HT-1080 [3]) [%] | Activity (HT-1080 [4]) | Percentage of cells in G0/G1 phase (HT-1080 [5]) [%] | Activity [6] | Activity (HT-1080 [7]) [%] | Activity (HT-1080 [8]) [%] | inhibition (HT-1080 [9]) | inhibition ([2]; time 15.0 mins)
COc1ccc(Cn2nc(-c3ccccc3)c3cc(C(=N)Nc4ccccc4)nc(NC4CCCCC4)c32)cc1 | 3.4 | 3.4 | 1.1 | 26.8 | inactive |  |  |  |  |  |  |  | 
N=C(Nc1ccccc1)c1cc2c(-c3ccccc3)n[nH]c2c(NC2CCCCC2)n1 | 0.85 | 1.71 | 1.73 | 4.19 |  | 8.27 | Active | 40.23 | Active | 16.48 | 43.29 |  | 
COc1ccc(Cn2nc(-c3ccccc3)c3cc(C(=N)Nc4ccc(N5CCN(C)CC5)cc4)nc(Nc4cc(OC)c(OC)c(OC)c4)c32)cc1 | 1.2 | 0.89 | 1.24 | 1.81 |  | 27.79 | Active | 26.67 | Active | 64.04 | 9.29 | Active | Active
COc1ccc(Cn2nc(-c3ccccc3)c3cc(C(=N)Nc4ccc(N5CCN(C)CC5)cc4)nc(N4CCOCC4)c32)cc1 | 0.7 | 1.13 | 4.58 | 2.19 |  | 21.09 | Active | 34.31 |  | 34.21 | 31.48 | Active | 100%
COc1cccc2c1C(=O)c1c(O)c3c(c(O)c1C2=O)C[C@@](O)(C(=O)CO)C[C@@H]3O[C@H]1C[C@H](N)[C@H](O)[C@H](C)O1 [DOXORUBICIN HYDROCHLORIDE] | 0.008 | 0.19 | 0.38 | 0.4 |  |  |  |  |  |  |  |  | 
COc1ccc(Cn2nc(-c3ccccc3)c3cc(C(=N)Nc4ccc(N5CCN(C)CC5)cc4)nc(NC4CCCCC4)c32)cc1 | 0.64 | 1.29 | 3.54 | 3.33 |  | 14.34 | Active | 38.53 |  | 12.9 | 48.57 | Active | 
COc1ccc(Cn2nc(-c3ccccc3)c3cc(C(=N)Nc4ccc(N5CCN(C)CC5)cc4)ncc32)cc1 | 1.09 | 1.76 | 3.99 | 10.2 |  | 17.77 | Active | 46.75 |  | 17.27 | 35.98 | Active | 100%
COc1ccc(Cn2nc(-c3ccccc3)c3cc(C(=N)Nc4ccccc4)nc(Nc4cc(OC)c(OC)c(OC)c4)c32)cc1 | 11.1 | 42.1 | > 50 |  |  |  |  |  |  |  |  |  | 
CN1CCN(c2ccc(NC(=N)c3cc4c(-c5ccccc5)n[nH]c4c(NC4CCCCC4)n3)cc2)CC1 | 0.65 | 1.5 | 4.63 | 12.3 |  | 13.49 | Active | 43.78 | Active | 14.37 | 41.85 | Active | 100%
COc1ccc(Cn2cc3cc(C(=N)Nc4cccc(C(F)(F)F)c4)ncc3n2)cc1 | 13 | 15.5 | 12.8 |  |  |  |  |  |  |  |  |  | 
COc1ccc(Cn2nc(-c3ccccc3)c3cc(C(=N)Nc4ccccc4)ncc32)cc1 | 4.7 | 5.4 | 6.3 |  |  |  |  |  |  |  |  |  | 
CN1CCN(c2ccc(NC(=N)c3cc4cn[nH]c4cn3)cc2)CC1 | 31.3 | 47.5 | 45.4 |  |  |  |  |  |  |  |  |  | 
CN1CCN(c2ccc(NC(=N)c3cc4cn(C)nc4cn3)cc2)CC1 | 21 | 20.5 | 24.8 |  |  |  |  |  |  |  |  |  | 
CN1CCN(c2ccc(NC(=N)c3cc4c(-c5ccccc5)nn(C)c4cn3)cc2)CC1 | 1.4 | 4.9 | 5.9 | 10.4 |  |  |  |  |  |  |  |  | 
COc1ccc(Cn2cc3cc(C(=N)Nc4ccccc4)ncc3n2)cc1 | 1.13 | 1.52 | 2.04 | 32.4 |  | 24.06 | Active | 56.57 |  | 7.35 | 36.07 | inactive | 
